Measurements taken from paper PMC6331009 (Chemosphere, 2017).
Where two headings read alike, the source gives them in different places.

Assays:
Assay type in all cases: biochemical
UGT1A6 [1] = target: T1, UGT1A6 (Homo sapiens, UniProt P19224); test: 4-MU glucuronidation, UPLC-UV, dose response
T1 sequence (P19224 27-532): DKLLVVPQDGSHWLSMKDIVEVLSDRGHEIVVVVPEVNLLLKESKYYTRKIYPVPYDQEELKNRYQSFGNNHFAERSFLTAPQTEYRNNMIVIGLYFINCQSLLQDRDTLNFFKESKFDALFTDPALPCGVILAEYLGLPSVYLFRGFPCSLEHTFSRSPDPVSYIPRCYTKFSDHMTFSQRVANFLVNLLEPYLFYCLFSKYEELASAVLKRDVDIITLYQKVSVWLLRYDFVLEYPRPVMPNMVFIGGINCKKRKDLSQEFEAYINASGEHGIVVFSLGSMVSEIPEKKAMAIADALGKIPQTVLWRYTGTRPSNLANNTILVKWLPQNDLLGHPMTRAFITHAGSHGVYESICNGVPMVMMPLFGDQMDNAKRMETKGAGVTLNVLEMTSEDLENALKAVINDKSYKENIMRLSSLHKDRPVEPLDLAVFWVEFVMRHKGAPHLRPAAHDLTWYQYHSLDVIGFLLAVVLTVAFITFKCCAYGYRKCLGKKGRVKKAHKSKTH
Outline: (§1)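 Recombinant human UGT isoform expressed in baculovirus-infected insect cells. Test compound at 0, 0.5, 1, 5, 10, 20, 40, 60, 80 and 100 µM, with no-compound controls. After 5 min preincubation at 37 °C, 5 mM UDPGA was added to start the reaction. Reactions were stopped at 30–120 min with acetonitrile containing 7-hydroxycoumarin internal standard. 4-MU glucuronide was measured by C18 UPLC with UV at 316 nm as the peak-area ratio to internal standard. Two independent experiments in duplicate.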

UGT1A9 [2] = target: T2, UGT1A9 (Homo sapiens, UniProt O60656); test: 4-MU glucuronidation, UPLC-UV, dose response
T2 sequence (O60656 26-530): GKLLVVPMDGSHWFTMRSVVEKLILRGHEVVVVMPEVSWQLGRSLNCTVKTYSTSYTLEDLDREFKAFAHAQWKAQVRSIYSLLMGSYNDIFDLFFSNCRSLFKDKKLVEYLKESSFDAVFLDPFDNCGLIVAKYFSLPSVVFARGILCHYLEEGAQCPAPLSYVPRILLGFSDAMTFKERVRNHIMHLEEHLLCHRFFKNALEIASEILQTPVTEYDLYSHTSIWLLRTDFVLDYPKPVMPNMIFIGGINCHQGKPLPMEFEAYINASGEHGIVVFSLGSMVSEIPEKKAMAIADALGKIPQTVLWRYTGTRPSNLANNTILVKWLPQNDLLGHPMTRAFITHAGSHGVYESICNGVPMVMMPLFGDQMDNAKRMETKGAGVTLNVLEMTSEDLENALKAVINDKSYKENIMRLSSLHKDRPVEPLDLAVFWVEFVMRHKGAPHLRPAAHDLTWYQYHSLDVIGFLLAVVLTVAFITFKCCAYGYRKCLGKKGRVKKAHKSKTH
Outline: as §1

UGT1A9 [3] = target: T2, UGT1A9; test: 4-MU glucuronidation, UPLC-UV, Lineweaver-Burk slope replot
Outline: (§2)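 Recombinant human UGT isoform expressed in insect cells. 4-MU was varied, with or without test compound at levels giving 20%, 40%, 60% and 80% inhibition. After 5 min at 37 °C, 5 mM UDPGA was added; reactions ran 30–120 min. Glucuronide was quantified by UPLC-UV at 316 nm against a 7-hydroxycoumarin internal standard, with points as duplicate means. Inhibition type came from Lineweaver-Burk plots, and Ki from a replot of slopes against inhibitor concentration.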

UGT1A6 [4] = target: T1, UGT1A6; test: as above
Outline: as §2

UGT1A7 [5] = target: T3, UGT1A7 (Homo sapiens, UniProt Q9HAW7); test: as above
T3 sequence (Q9HAW7 26-530): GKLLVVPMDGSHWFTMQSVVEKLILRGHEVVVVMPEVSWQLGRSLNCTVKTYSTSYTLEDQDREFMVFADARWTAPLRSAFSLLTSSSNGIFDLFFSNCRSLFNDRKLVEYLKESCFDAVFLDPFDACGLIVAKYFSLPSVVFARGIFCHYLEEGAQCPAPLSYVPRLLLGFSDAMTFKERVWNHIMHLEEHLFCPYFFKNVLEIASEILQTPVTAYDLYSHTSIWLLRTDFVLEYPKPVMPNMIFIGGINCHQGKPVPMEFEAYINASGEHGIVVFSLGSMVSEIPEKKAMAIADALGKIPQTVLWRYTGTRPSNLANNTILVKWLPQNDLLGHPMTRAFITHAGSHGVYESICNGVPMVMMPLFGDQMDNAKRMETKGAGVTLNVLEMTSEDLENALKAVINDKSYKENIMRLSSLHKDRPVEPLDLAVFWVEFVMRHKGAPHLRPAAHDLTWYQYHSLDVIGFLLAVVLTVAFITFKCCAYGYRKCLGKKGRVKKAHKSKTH
Outline: as §2

UGT1A7 [6] = target: T3, UGT1A7; test: 4-MU glucuronidation, UPLC-UV, dose response
Outline: as §1

UGT2B4 [7] = target: T4, UGT2B4 (Homo sapiens, UniProt P06133); test: 4-MU glucuronidation, UPLC-UV, dose response
T4 sequence (P06133 24-528): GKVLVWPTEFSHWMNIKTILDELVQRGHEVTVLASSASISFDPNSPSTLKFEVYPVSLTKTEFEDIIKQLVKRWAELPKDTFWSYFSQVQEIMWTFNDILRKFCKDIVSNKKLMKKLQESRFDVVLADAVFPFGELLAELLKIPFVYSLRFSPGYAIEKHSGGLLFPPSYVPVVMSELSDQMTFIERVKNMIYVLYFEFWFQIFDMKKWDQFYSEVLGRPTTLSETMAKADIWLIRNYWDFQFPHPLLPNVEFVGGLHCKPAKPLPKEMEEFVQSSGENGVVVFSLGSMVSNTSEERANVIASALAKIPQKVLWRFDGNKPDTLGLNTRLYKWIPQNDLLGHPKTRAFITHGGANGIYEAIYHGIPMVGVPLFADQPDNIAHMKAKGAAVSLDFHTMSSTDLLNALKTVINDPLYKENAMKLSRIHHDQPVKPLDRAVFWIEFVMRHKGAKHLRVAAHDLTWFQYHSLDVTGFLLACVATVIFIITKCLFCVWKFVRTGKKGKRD
Outline: as §1

UGT2B4 [8] = target: T4, UGT2B4; test: 4-MU glucuronidation, UPLC-UV, Lineweaver-Burk slope replot
Outline: as §2

[9] = competitive, 4-MU varied, UDPGA 5 mM, MgCl2 5 mM, Tris-HCl pH 7.4, 37 °C
[10] = competitive, 4-MU 30 μM, UDPGA 5 mM, MgCl2 5 mM, Tris-HCl pH 7.4, 37 °C

| Structure (SMILES) | IC50 (UGT1A9 [2]) [µM] | Ki (UGT1A9 [3]) [µM] | IC50 (UGT2B4 [7]) [µM] | Ki (UGT2B4 [8]) [µM] | IC50 (UGT1A9 [2]; [10]) [µM] | Ki (UGT1A9 [3]; [9]) [µM] | further results |
| --- | --- | --- | --- | --- | --- | --- | --- |
| CCCCOCCOC(=O)c1ccccc1C(=O)OCCOCCCC [BBOP] | 28.3 | 73.7 | – | – | – | – | IC50 (UGT1A6 [1]): 35.1 µM; Ki (UGT1A6 [4]): 15.5 µM; Ki (UGT1A7 [5]): 23.6 µM; IC50 (UGT1A7 [6]): 18.2 µM |
| CCCCOC(=O)c1ccccc1C(=O)OCc1ccccc1 [BBZP] | 5.54 | 0.84 | 13.8 | 7.23 | – | – | IC50 (UGT1A6 [1]): 53.2 µM; Ki (UGT1A6 [4]): 52.3 µM; Ki (UGT1A7 [5]): 12.2 µM; IC50 (UGT1A7 [6]): 19.5 µM |
| C=CCOC(=O)c1ccccc1C(=O)OCC=C [DAP] | – | – | – | – | – | – | IC50 (UGT2B4 [7]; competitive, 4-MU 1000 μM, UDPGA 5 mM, MgCl2 5 mM, Tris-HCl pH 7.4, 37 °C): 14.3 µM; Ki (UGT2B4 [8]; [9]): 6.73 µM |
| CCCCOC(=O)c1ccccc1C(=O)OCCCC [DBP] | 17.6 | 22.8 | 11.9 | 4.93 | – | – | – |
| O=C(OC1CCCCC1)c1ccccc1C(=O)OC1CCCCC1 [DCHP] | – | – | – | – | 1.46 | 1.07 | – |
| CCCCCCOC(=O)c1ccccc1C(=O)OCCCCCC [DHP] | – | – | – | – | 25.4 | 0.58 | – |
| COCCOC(=O)c1ccccc1C(=O)OCCOC [DMEP] | – | – | – | – | 18.2 | 4.51 | – |
| CCCCCOC(=O)c1ccccc1C(=O)OCCCCC [DPP] | 18.5 | 1.74 | – | – | – | – | – |
| CC(C)COC(=O)c1ccccc1C(=O)OCC(C)C [DiBP] | 7.03 | 2.79 | 5.89 | 6.79 | – | – | – |
| CC(C)CCOC(=O)c1ccccc1C(=O)OCCC(C)C [DiPP] | 14.7 | 5.61 | – | – | – | – | – |
